# Laboratory results as given in paper PMC9989852 (Food and chemical toxicology : an international journal …, 2022).
# Like-named read-outs stand apart in the source and are kept apart here.
# Assays:
# B6C3F1 mice [1] = details: dermal exposure; Supplemental Table 8; ref Weatherly et al., 2021; cited from earlier work
# [2] = PFAS concentration in pooled urine; format: in vivo, B6C3F1 mice; details: B6C3F1, mouse, urine, topical, 0.5 % w/v
# Summary of the method: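 Urine was caught in a weigh boat as it was excreted during CO2 euthanasia, about 24 h after the final daily ear dose (25 μl/ear, acetone vehicle; female B6C3F1 mice). The 5 mice per group were pooled, with variable volume. Samples underwent solid-phase extraction and LC/MS/MS, as linear isomer for short-chain analytes and linear plus branched for the comparator. Each group gave a single value without statistics.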
# B6C3F1 mice [3] = experiment: Organ weights and body weight after 28-day dermal exposure; format: in vivo; details: 0.5%, 28 days
# [4] = PFAS concentration in serum; format: in vivo, B6C3F1 mice; details: 0.5%, dermal, 28 days
# Summary of the method: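 Serum came by cardiac puncture about 24 h after the final daily ear dose (25 μl/ear, acetone vehicle; female B6C3F1 mice). Samples underwent solid-phase extraction and LC/MS/MS. Short-chain analytes were quantified as linear isomer only; the legacy comparator was quantified as linear plus branched. Data are mean ± SE of 4–5 mice, one-way ANOVA with Dunnett's vs vehicle.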
# B6C3F1 mice [5] = experiment: Serum chemistries after 28-day dermal exposure; format: in vivo; details: 28 days
# Summary of the method: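 Female B6C3F1 mice received daily dorsal ear application (25 μl/ear, acetone vehicle). About 24 h after the last dose, blood was taken by cardiac puncture. Serum was separated by centrifugation and stored at −20 °C. ALKP, BUN, glucose and cholesterol were read on a Catalyst DX analyzer. Data are mean ± SE of 4–5 mice, ANOVA with Dunnett's; ALKP was also tested by linear regression (p < 0.05).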
# ear pinna [6] = experiment: Skin; format: in vivo, B6C3F1 mice; details: 0.5%, dermal, 28 days
# Summary of the method: (§1)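 Female B6C3F1 mice (5/group) received 25 μl/ear daily to the dorsal ears in acetone. About 24 h after the last dose, tissues went into RPMI: both auricular dLNs, half spleen and one ear pinna. Single-cell suspensions were acquired on an LSR II, with populations gated per supplemental strategy and FMO gating controls. Results are mean ± SE, n=5, by one-way ANOVA.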
# spleen = experiment: Spleen phenotyping by flow cytometry after 28-day dermal exposure; format: in vivo, B6C3F1 mice; details: 0.5%, 28 days
# Summary of the method: as §1
# liver = experiment: Liver histopathology after 28-day dermal exposure; format: in vivo, B6C3F1 mice; details: 0.5%, 28 days
# Summary of the method: (§2)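 Female B6C3F1 mice (5/group) received 25 μl/ear on the dorsal ear surfaces daily, with acetone as vehicle. Tissues were formalin-fixed about 24 h after the last dose: liver remainder, half spleen, right kidney and half ear pinna. Sections were paraffin-embedded, cut at 5 μm and stained with H&E. A veterinary pathologist read them per STP guideline and graded 1 (minimal) to 5 (severe) by extent.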
# [7] = system: auricular draining lymph nodes (dLNs); experiment: Draining lymph node phenotyping by flow cytometry after 28-day dermal exposure; format: in vivo, B6C3F1 mice; details: 0.5%, 28 days
# Summary of the method: as §1
# kidney, spleen = experiment: Kidney and spleen histopathology after 28-day dermal exposure; format: in vivo, B6C3F1 mice; details: 0.5%, 28 days
# Summary of the method: as §2
# liver (caudate) = experiment: Liver gene expression; format: in vivo, B6C3F1 mice; details: 0.5%, dermal, 28 days
# Summary of the method: (§3)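 Dosing was daily topical to both dorsal ears (25 μl/ear, acetone vehicle) in female B6C3F1 mice. Liver caudate lobe or half ear pinna was stored in RNAlater and homogenized in RLT buffer. RNA was isolated on RNeasy columns with DNase, and 1–2 μg was reverse-transcribed. TaqMan real-time PCR was read as 2−ΔΔCT vs vehicle, normalized to β-actin. Statistics: ANOVA/Dunnett's, or Kruskal-Wallis/Dunn's for unequal variance.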
# skin [8] = experiment: Irritation at the site of dermal application; format: in vivo, B6C3F1 mice; details: 0.5%, 28 days
# ear pinna [9] = experiment: Skin; format: in vivo, B6C3F1 mice; details: 0.5%, dermal, 28 days; remark: listed apart in the source
# Summary of the method: as §3
# skin [10] = details: concentrations up to 2%; ref Shane et al., 2020; cited from earlier work
# [11] = ref ATSDR, 2021; cited from earlier work
structure (smiles),measurement,setting,value
"O=C(O)C(F)(F)C(F)(F)C(F)(F)F [PFBA, heptafluorobutyric acid]",serum cholesterol,B6C3F1 mice [1],elevated cholesterol
same,serum glucose levels,B6C3F1 mice [1],increase in glucose levels
"O=C(O)C(F)(F)C(F)(F)C(F)(F)C(F)(F)C(F)(F)C(F)(F)C(F)(F)F [PFOA, perfluorooctanoic acid, reference compound]",concentration at 24 h,[2],260 µg/mL
same,body weight,B6C3F1 mice [3],significant decrease
same,"kidney weight (% body weight), increase",B6C3F1 mice [3],8%
same,"liver weight (% body weight), increase",B6C3F1 mice [3],120%
same,"spleen weight (% body weight), decrease",B6C3F1 mice [3],41%
same,"thymus weight (% body weight), decrease",B6C3F1 mice [3],71%
same,PFAS serum concentration vs vehicle,[4],significant increase
same,"serum ALKP, increase",B6C3F1 mice [5]; 0.5%,112%
same,serum BUN,B6C3F1 mice [5]; 0.5%,No change
same,serum cholesterol,B6C3F1 mice [5]; 0.5%,No change
same,"serum glucose, decrease",B6C3F1 mice [5]; 0.5%,44%
same,serum alanine aminotransferase (ALT),"B6C3F1 mice [5]; any concentration, data not shown",No change
same,"skin CD11b + F4/80+ DCs, frequency and cell number",ear pinna [6],significantly decreased
same,"skin CD11b− F4/80 DCs, frequency and cell number",ear pinna [6],significantly decreased
same,"skin CD11b− F/480+ DCs, frequency and cell number",ear pinna [6],significantly decreased
same,"skin CD45^+ cells, frequency and cell number",ear pinna [6],significantly decreased
same,"skin eosinophils, frequency and cell number",ear pinna [6],significantly decreased
same,"skin total DCs, frequency and cell number",ear pinna [6],significantly decreased
same,spleen MFI of MHCII on B-cells,spleen,decrease
same,spleen MFI of MHCII on DCs,spleen,decrease
same,spleen frequency of CD4^+ T-cells,spleen,increase
same,spleen frequency of CD8^+ T-cells,spleen,increase
same,spleen frequency of CD11b + Ly6C + cells,spleen,decrease
same,spleen frequency of CD11b + Ly6C− cells,spleen,decrease
same,spleen frequency of CD11b + cells,spleen,decrease
same,spleen frequency of NK cells,spleen,decrease
same,spleen frequency of neutrophils,spleen,increase
same,spleen number of B-cells,spleen,significant decrease
same,spleen number of CD4^+ T-cells,spleen,significant decrease
same,spleen number of CD11b + Ly6C + cells,spleen,significant decrease
same,spleen number of CD11b + Ly6C− cells,spleen,significant decrease
same,spleen number of CD11b + cells,spleen,significant decrease
same,spleen number of NK cells,spleen,significant decrease
same,spleen number of eosinophils,spleen,significant decrease
same,spleen number of total DCs,spleen,significant decrease
same,spleen total cell number,spleen,significant decrease
same,"liver hepatocellular hypertrophy (diffuse), marked (incidence)",liver,5/5
same,dLN B-cells,[7],no B-cell changes
same,"dLN CD4^+ T-cells, cell number and frequency",[7],decreased
same,dLN MHCII MFI on B-cells,[7],decrease
same,dLN eosinophil cell number,[7],decrease
same,total dLN cellularity,[7],neither PFOA (Supplemental Table 3) nor PFBA (Supplemental Table 9) induced changes
same,"spleen decreased lymphocyte cellularity, mild (incidence)","kidney, spleen",2/5
same,"liver Cd36 gene expression, increase",liver (caudate),12.2 fold
same,"liver Ehhadh gene expression, increase",liver (caudate),57.7 fold
same,"liver Lpl gene expression, increase",liver (caudate),13.1 fold
same,liver Pparδ gene expression,liver (caudate),decrease
same,"liver Serpine1 gene expression, increase",liver (caudate),10.5 fold
same,irritation at the site of application,skin [8],no irritation
same,skin Flg gene expression,ear pinna [9],increased
same,skin Pparγ gene expression,ear pinna [9],significant decrease
same,skin Pparδ gene expression,ear pinna [9],slight significant increase
same,skin Serpine1 gene expression,ear pinna [9],significant increase
same,signs of skin irritation,skin [10],did not show any signs of irritation
same,half-life in humans,[11],2.1–10.1 years
